In PubChem BioAssay:
The source made the active and inactive calls.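 The calls were made as follows, unless noted: active = Her2 level under about 52% in both replicate screens, with viability over 70% of control (limit read from the data); inconclusive = Her2 under the limit in one screen only, or viability under 70%; inactive = Her2 level above the set limit.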

Columns and labels:
[1] = reducers of endogenous Her2 protein level, primary screen, SKBR3 breast tumor cells, AlphaScreen, ATP viability (AID 461); settings: 18-24 h, measured here: SKBR3 viability, ATP luminescence, at 10 µM;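 as to Her2 level: lower value means less Her2 protein in the cells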;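 as to viability: percent of carrier control wells set as 100% viability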
[2] = target: Receptor tyrosine-protein kinase erbB-2 (Homo sapiens) (UniProt P04626); assay: as above; settings: 18-24 h, at 10 µM, stronger effect = lower value
[3] = SK-BR-3 cell growth inhibitors, pilot screen, 24 h, human (AID 572;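 active = viability at or below 10% of carrier control in both of two separate runs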;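 also: compound exposure lasted between 18 and 24 h rather than exactly 24 h; 100% = carrier-treated control wells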); settings: SK-BR-3 viability, CellTiter-Glo luminescence, at 10 µM, stronger effect = lower value
[4] = HUVEC growth inhibition – cell-based, human, primary screen (AID 575;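 active = viability at or below 30% in both replicate assays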;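 also: 100% = median of untreated cell wells with 0.1% DMSO on each plate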); settings: HUVEC proliferation, CellTiter-Glo luminescence, 72 h; at 10 µM; stronger effect = lower value
Procedure, shortened: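 System: primary human umbilical vein endothelial cells; Quantity: 1250 endothelial cells in each well; Buffer or medium: supplemented EBM, 2% fetal bovine serum; Doses: one dose, 10 µM final, 0.1% DMSO; Incubation: 72 h compound incubation; Technique: ATP-based CellTiter-Glo luminescent read; Evaluation: percent of median DMSO-control luminescence; Controls: vehicle and MePR control wells.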

[5] = growth inhibitors of H69AR lung tumor, primary screen, human, duplicate replicates (AID 580;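 active = viability at or under a set limit in both replicates, limit being median viability minus 3 SD, cut at about 48% in these data, passing the limit was not always enough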;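 also: 100% = mean luminescence of untreated wells and 0% = no signal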); settings: H69AR lung tumor cells viability, ATP luminescence, 72 h; at 10 µM; stronger effect = lower value
[6] = reversal of MRP1-mediated doxorubicin resistance, pilot screen, H69AR cells, doxorubicin co-treatment (AID 601;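 active = viability loss from added drug above about 55%, and viability with drug at most 40%, in both replicates, limit read from the data, passing the limit was not always enough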); settings: CellTiter-Glo, 72 h, at 10 µM; for differential viability (reversal): stronger effect = higher value
[7] = 384-well plate pilot, post-Golgi transport modulator project, inhibition of yeast transport mutant growth (AID 636; in the data active = inhibition above about 31%); settings: absorbance 615 nm, about 18 h, stronger effect = higher value
[8] = growth suppression of yeast trafficking mutant, preliminary HTS, modulators of trafficking downstream of Golgi apparatus project, 1536-format plate, OD 615 nm (AID 637; in the data active = inhibition above about 30%); settings: yeast transport mutant growth, absorbance 615 nm, 18 h; stronger effect = higher value
[9] = H69AR cells + 2 uM doxorubicin, measured here: viability with 2 uM doxorubicin, stronger effect = lower value
[10] = H69AR cells, compound alone cytotoxicity

Receptor tyrosine-protein kinase erbB-2 (Homo sapiens), sequence (P04626 whole entry, looked up): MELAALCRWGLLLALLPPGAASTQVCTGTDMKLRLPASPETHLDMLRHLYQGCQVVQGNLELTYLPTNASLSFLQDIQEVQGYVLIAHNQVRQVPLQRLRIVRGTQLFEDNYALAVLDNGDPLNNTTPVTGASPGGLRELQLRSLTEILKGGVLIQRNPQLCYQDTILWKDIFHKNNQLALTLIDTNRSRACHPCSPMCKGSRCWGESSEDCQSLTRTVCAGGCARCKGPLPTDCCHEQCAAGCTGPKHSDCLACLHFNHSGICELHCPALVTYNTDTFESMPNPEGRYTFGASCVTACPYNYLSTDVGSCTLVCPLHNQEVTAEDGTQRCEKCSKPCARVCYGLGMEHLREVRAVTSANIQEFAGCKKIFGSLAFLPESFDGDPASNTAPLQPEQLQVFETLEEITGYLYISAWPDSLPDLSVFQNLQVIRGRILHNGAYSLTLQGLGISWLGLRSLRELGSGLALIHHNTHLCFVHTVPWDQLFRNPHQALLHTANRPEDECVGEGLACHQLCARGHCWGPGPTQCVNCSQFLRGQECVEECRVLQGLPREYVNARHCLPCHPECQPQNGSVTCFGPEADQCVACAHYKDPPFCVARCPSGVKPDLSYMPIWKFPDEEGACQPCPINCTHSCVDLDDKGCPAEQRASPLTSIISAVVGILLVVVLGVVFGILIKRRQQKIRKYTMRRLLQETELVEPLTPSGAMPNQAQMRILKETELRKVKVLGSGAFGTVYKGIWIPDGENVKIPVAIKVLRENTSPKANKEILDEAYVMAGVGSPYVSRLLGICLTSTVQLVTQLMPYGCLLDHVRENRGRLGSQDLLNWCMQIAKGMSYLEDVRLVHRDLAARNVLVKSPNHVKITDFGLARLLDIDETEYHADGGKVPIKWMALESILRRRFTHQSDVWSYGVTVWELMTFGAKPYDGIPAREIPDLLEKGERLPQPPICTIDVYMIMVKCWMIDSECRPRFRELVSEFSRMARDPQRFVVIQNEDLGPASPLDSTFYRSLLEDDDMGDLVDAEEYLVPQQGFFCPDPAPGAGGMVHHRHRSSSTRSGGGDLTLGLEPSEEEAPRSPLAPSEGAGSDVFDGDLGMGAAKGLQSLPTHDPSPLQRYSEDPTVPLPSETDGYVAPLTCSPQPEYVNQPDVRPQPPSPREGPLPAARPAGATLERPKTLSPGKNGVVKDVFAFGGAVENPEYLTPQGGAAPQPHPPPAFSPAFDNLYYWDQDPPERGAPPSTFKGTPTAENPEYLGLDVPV

Row | Structure (SMILES) | viability [1] [%] | Her2 level [2] | viability [3] | viability [4] | viability [5] | differential viability (reversal) ([6]; H69AR cells + 2 uM doxorubicin) | viability [6, 9] [%] | viability [6, 10] [%] | inhibition [7] | inhibition [8]
1 | Cn1c(SCC(=O)O)nnc1C1CCCCC1 | 102 | 110% (inactive) | 102% (inactive) | 99.7% (inactive) | 92.7% (inactive) | -1.2% (inactive) | 93.9 | 92.7 | 0.27% (inactive) | 8.85% (inactive)
2 | CCOC(=O)c1[nH]c(C)c(C(=O)Nc2ccc(C)c(Cl)c2)c1C | 94 | 88% (inactive) | 94% (inactive) | 61.4% (inactive) | 28.6% (active) | -29% (inactive) | 57.6 | 28.6 | -5.53% (inactive) | -2.7% (inactive)
3 | CCOC(=O)c1sc(=NC(=O)c2ccc(OC)c(OC)c2)n(C)c1C | 121 | 84% (inactive) | 121% (inactive) | 108% (inactive) | 65% (inactive) | -6.65% (inactive) | 71.7 | 65 | -5.06% (inactive) | -0.16% (inactive)
4 | O=c1c[n+]([O-])c2ccccc2n1OCc1c(F)cccc1F | 90.5 | 70.5% (inactive) | 90.5% (inactive) | 93.4% (inactive) | 88.2% (inactive) | 1.98% (inactive) | 86.3 | 88.2 | -3.33% (inactive) | -1.59% (inactive)
5 | CCOC(=O)c1[nH]c2ccccc2c1NC(=O)C(C)(C)C | 102 | 96% (inactive) | 102% (inactive) | 80.6% (inactive) | 96.6% (inactive) | 2.35% (inactive) | 94.2 | 96.6 | -5.33% (inactive) | 1.67% (inactive)
6 | Cc1nn(-c2ccccc2)c2c1C(c1c(C)[nH]c(C#N)c1C)C(C#N)=C(N)O2 (stereo not given) | 88 | 86.5% (inactive) | 88% (inactive) | 85.5% (inactive) | 92.7% (inactive) | -13.2% (inactive) | 106 | 92.7 | -4.13% (inactive) | -5.25% (inactive)
7 | COc1cc(S(=O)(=O)N2CCOCC2)ccc1NC(=O)COC(=O)C12CC3CC(CC(C3)C1)C2 | 92 | 73.5% (inactive) | 92% (inactive) | 87.2% (inactive) | 85% (inactive) | -11.2% (inactive) | 96.2 | 85 | 0.38% (inactive) | -11.7% (inactive)
8 | O=C(NCc1ccco1)c1cccn2c(=O)c3sccc3nc12 | 104 | 74.5% (inactive) | 104% (inactive) | 82.5% (inactive) | 58.4% (inactive) | -24% (inactive) | 82.4 | 58.4 | -1.2% (inactive) | -7.87% (inactive)
9 | COc1cccc(OC)c1OCCNCCO | 126 | 98% (inactive) | 126% (inactive) | 85.7% (inactive) | 96% (inactive) | 11.2% (inactive) | 84.8 | 96 | -1.82% (inactive) | 0.33% (inactive)
10 | C[C@H](NC(=O)NCc1cccs1)C(=O)O | 104 | 98.5% (inactive) | 104% (inactive) | 111% (inactive) | 93.6% (inactive) | 0.105% (inactive) | 93.5 | 93.6 | -3.87% (inactive) | -4.43% (inactive)
11 | O=C1OC2(c3ccccc3)C3CCCC2C13 | 100 | 120% (inactive) | 100% (inactive) | 97.3% (inactive) | 100% (inactive) | 7.76% (inactive) | 92.4 | 100 | -6.44% (inactive) | 5.87% (inactive)
12 | C=CCn1c(SCC(=O)NC23CC4CC(CC(C4)C2)C3)nc(O)cc1=O | 138 | 108% (inactive) | 138% (inactive) | 91.4% (inactive) | 92.9% (inactive) | 0.68% (inactive) | 92.2 | 92.9 | -1.18% (inactive) | -0.48% (inactive)
13 | C#CC(CO)N(CCN(Cc1ccccc1)C(C#C)CO)Cc1ccccc1 (stereo not given) | 107 | 85% (inactive) | 107% (inactive) | 79.4% (inactive) | 90.3% (inactive) | 9.04% (inactive) | 81.3 | 90.3 | -7.16% (inactive) | 1.5% (inactive)
14 | O=C(NCC1CCCO1)c1ccccc1-c1nc(-c2ccc(Cl)cc2)no1 (stereo not given) | 78.5 | 87.5% (inactive) | 78.5% (inactive) | 76% (inactive) | 95.1% (inactive) | 6.99% (inactive) | 88.1 | 95.1 | -5.68% (inactive) | 1.8% (inactive)
15 | c1cncc(-c2nnc3sc(-c4ccco4)nn23)c1 | 118 | 106% (inactive) | 118% (inactive) | 99.5% (inactive) | 91.5% (inactive) | -6.86% (inactive) | 98.3 | 91.5 | -5.39% (inactive) | 4.68% (inactive)
16 | Cn1c(SCCN2CCCCC2)nnc1-c1ccccc1Br | 94.5 | 95.5% (inactive) | 94.5% (inactive) | 105% (inactive) | 105% (inactive) | 9.74% (inactive) | 95.3 | 105 | -4.4% (inactive) | 5.48% (inactive)
17 | CCS(=O)(=O)N1CCC(C(=O)NCCc2ccc(C)cc2)CC1 | 99 | 106% (inactive) | 99% (inactive) | 100% (inactive) | 89.3% (inactive) | 7.41% (inactive) | 81.9 | 89.3 | -2.6% (inactive) | -9.68% (inactive)
18 | COC(=O)c1ccccc1NC(=O)c1noc2c1CCC2 | 93 | 83.5% (inactive) | 93% (inactive) | 86.7% (inactive) | 74.8% (inactive) | -4.56% (inactive) | 79.4 | 74.8 | -7.37% (inactive) | 2.55% (inactive)
19 | CCOC(=O)N1CCN(c2cc3nccnc3cc2F)CC1 | 114 | 92% (inactive) | 114% (inactive) | 84.5% (inactive) | 99.3% (inactive) | 5.61% (inactive) | 93.7 | 99.3 | -7.03% (inactive) | -4.17% (inactive)
20 | CC(C)Cn1c(N)c(C(=O)COC(=O)c2ccc3c(c2)OCCO3)c(=O)n(C)c1=O | 87 | 102% (inactive) | 87% (inactive) | 71.3% (inactive) | 91.8% (inactive) | -6.76% (inactive) | 98.6 | 91.8 | -4.46% (inactive) | 0.16% (inactive)
21 | CCOC(=O)Cc1c(C)c2c(O)cc(O)cc2oc1=O | 84.5 | 77.5% (inactive) | 84.5% (inactive) | 97.3% (inactive) | 99% (inactive) | 12.2% (inactive) | 86.8 | 99 | -6.27% (inactive) | 1.9% (inactive)
22 | CCN(CC)CCCNC(=O)c1nn(-c2ccc(OC)cc2OC)c(=O)c2ccccc12 | 97 | 103% (inactive) | 97% (inactive) | 72.3% (inactive) | 96.1% (inactive) | -0.935% (inactive) | 97 | 96.1 | -2.57% (inactive) | -7.46% (inactive)
23 | CCC1(NC(C)=O)CC2CC1CC2NC(C)=O (stereo not given) | 94.5 | 100% (inactive) | 94.5% (inactive) | 107% (inactive) | 100% (inactive) | 11% (inactive) | 89.1 | 100 | -3.2% (inactive) | -5.74% (inactive)
24 | CC(C)COc1nc2ccccc2nc1C(C#N)C(=O)NC1CCCCC1 (stereo not given) | 99 | 105% (inactive) | 99% (inactive) | 80% (inactive) | 84.9% (inactive) | -20.3% (inactive) | 105 | 84.9 | -4.67% (inactive) | 31% (active)
25 | O=C(CSc1nc2ccsc2c(=O)n1NC(=O)c1ccccc1)Nc1nccs1 | 105 | 86.5% (inactive) | 105% (inactive) | 96.9% (inactive) | 100% (inactive) | 2.06% (inactive) | 98 | 100 | -4.74% (inactive) | -2.83% (inactive)
26 | CCc1nc(NCCCN2CCOCC2)c2oc3ccccc3c2n1 | 88 | 95% (inactive) | 88% (inactive) | 80.3% (inactive) | 89.1% (inactive) | 0.87% (inactive) | 88.2 | 89.1 | -0.13% (inactive) | 0.81% (inactive)
27 | Cn1c(SCC(=O)N2CCOCC2)nnc1-c1cnccn1 | 109 | 116% (inactive) | 109% (inactive) | 101% (inactive) | 109% (inactive) | 10.4% (inactive) | 98.7 | 109 | -4.34% (inactive) | -9.17% (inactive)
28 | Cc1ccc(C)c(NC(=O)CC(NCCCN2CCOCC2)C(=O)O)c1 (stereo not given) | 94 | 93.5% (inactive) | 94% (inactive) | 106% (inactive) | 88.3% (inactive) | -8.47% (inactive) | 96.8 | 88.3 | -0.78% (inactive) | 9.51% (inactive)
29 | CC(C)(C)C(=O)Cn1c(=N)n(Cc2ccccc2)c2ccccc21 | 84.5 | 81.5% (inactive) | 84.5% (inactive) | 53.3% (inactive) | 76.2% (inactive) | -0.985% (inactive) | 77.1 | 76.2 | -3.2% (inactive) | -2.3% (inactive)
